Columns and labels:
[1] = folding enthalpy; higher = less favourable; fluorescence melt of hairpins on a sequencing array, two-state fit; details: sodium 0.088 M
Outline: (§1)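 Melting temperature and folding enthalpy were derived from bootstrapped two-state fits. The fitted temperatures were raised by 9.35 °C to agree with UV melts, and four replicates were combined by inverse variance. The underlying data were Cy3 fluorescence images of library hairpins, with annealed Cy3 and quencher oligos, on a sequenced MiSeq flow cell in 50 mM Na-HEPES pH 8.0, 25 mM NaCl, taken in 2.5 °C steps up to 60 °C, normalised to pre-quench Cy3 and to control constructs.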

[2] = melting temperature; fluorescence melt of hairpins on a sequencing array, two-state fit, raised by 9.35 °C to match UV melts; details: sodium 0.088 M
Outline: as §1

Sequence | folding enthalpy [1] | Tm [2]
GCCCCCACGAAAGTGGGC (((..(((....)))))) | -5.47 kcal/mol | 38.6 °C
GACGTACGAAAGTATGTC (((.(((....))).))) | -43.4 kcal/mol | 54.6 °C
GGGATCGAAAGATTCCC ((((((....))).))) | -25 kcal/mol | 51 °C
GAGCATGGAAACATGTTC ((.((((....)))).)) | -25.6 kcal/mol | 42.8 °C
GATCCTACGGAGGATC ((((((....)))))) | -35 kcal/mol | 50.9 °C
GCTCCAGGAAACCAGAGC ((((..(....)..)))) | -19.4 kcal/mol | 34.4 °C
GCATAGCGAAAGCGGTGC (((..((....))..))) | -32.6 kcal/mol | 63.6 °C
GCTGACGAAAGTCGTAGC ((((((....)))..))) | -21.6 kcal/mol | 47.1 °C
GTTTCCCGAAAGGGGAAC (((.(((....))).))) | -36.2 kcal/mol | 56.1 °C
GCGTCGCGAAAGCGGGGC ((..(((....)))..)) | -29 kcal/mol | 67.4 °C
GCCTCGCGAAAGCAAGGC ((((.((....)).)))) | -30 kcal/mol | 65.1 °C
GACTCCGAAAGGAATGTC ((((((....)))..))) | -17.7 kcal/mol | 38.6 °C
CGGATCGGAAACGACCCG (((.(((....))).))) | -38.1 kcal/mol | 50 °C
GCAACGCGAAAGCTGTGC (((..((....))..))) | -15.2 kcal/mol | 48.9 °C
GCCCTGGCGAAAGCCGGC (((..(((....)))))) | -11.1 kcal/mol | 52 °C
GATGCAGGAAACTGCGTC ((.((((....)))).)) | -44.7 kcal/mol | 52.5 °C
GCTCAGCGAAAGCAGCGC ((.(.((....)).).)) | -18 kcal/mol | 49.4 °C
GCATCGCGAAAGCAGTGC (((..((....))..))) | -18 kcal/mol | 52.3 °C
GATCCAGTCTTGGATC ((((((....)))))) | -43.5 kcal/mol | 53.5 °C

Sequence | folding enthalpy [1] | Tm [2]
GACAAAGGAAACTTCGTC (((.(((....))).))) | -17 kcal/mol | 26.7 °C
GCTACCGAAAGGTAAAGC ((((((....)))..))) | -19.8 kcal/mol | 46.8 °C
GCGTGGCGAAAGCTATGC ((.(.((....)).).)) | -31.4 kcal/mol | 52.5 °C
GATCGATTCCTCGATC ((((((....)))))) | -41.2 kcal/mol | 52.3 °C
GATCGGTATCCCGATC ((((((....)))))) | -34.5 kcal/mol | 57.3 °C
GATCCCTTAGGGGATC ((((((....)))))) | -43.7 kcal/mol | 61.3 °C
GCTACGCGAAAGCGGGGC ((..(((....)))..)) | -20.7 kcal/mol | 63.7 °C
GCACACGAAAGTGCATGC ((((((....)))..))) | -14.4 kcal/mol | 42.1 °C
GATCCCCATGGGGATC ((((((....)))))) | -39.7 kcal/mol | 67.7 °C
GATCAGCATTCTGATC ((((((....)))))) | -39 kcal/mol | 48.8 °C
GTCTTTGGAAACAAGGAC (((.(((....))).))) | -31.1 kcal/mol | 41.5 °C
GATCCTCGAAAGGATC ((((((....)))))) | -37.2 kcal/mol | 50.4 °C
GCGTCTGGACGC ((((....)))) | -34.1 kcal/mol | 59.8 °C
GATCGCAGGGGCGATC ((((((....)))))) | -34.1 kcal/mol | 67.5 °C
GGGACCGAAAGGTGACCC ((((((....)))..))) | -17.6 kcal/mol | 45.6 °C
GACCGACGAAAGTCGTC (((.(((....)))))) | -10.6 kcal/mol | 45 °C
GATCATCCTGATGATC ((((((....)))))) | -41.7 kcal/mol | 54.5 °C
GTGGCTACGAAAGTACAC (((..(((....)))))) | -11.3 kcal/mol | 32.9 °C
GCGAGGCTCGC ((((...)))) | -28.5 kcal/mol | 52.8 °C

Source: the array DNA melting data of Ke et al. (doi:10.1101/2024.01.08.574731)
